Results as given in ChEMBL document CHEMBL3797198, “Discovery of pyrazinone based compounds that potently inhibit the drug-resistant enzyme variant R155K of the hepatitis C virus NS3 protease” (Bioorg Med Chem, 2016).

How the values were obtained:
[1] = Inhibition of wild-type full-length HCV genotype 1a NS3 protease using Ac-DED(Edans)EEAbu-psi-[COO]ASK(Dabcyl)-NH2 as substrate by FRET assay; parameters: species or system Hepatitis C virus subtype 1a
In short: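 Full-length HCV NS3 (protease-helicase/NTPase), genotype 1a wild type, FRET protease assay. 1 nM enzyme preincubated 10 min at 30 °C in 50 mM HEPES pH 7.5 with 10 mM DTT. Inhibition taken from measured initial velocities, corrected for each compound's auto-fluorescence. That correction used the ratio of fluorescence with and without compound, measured at every tested concentration.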

Hepatitis C virus = assay: Antiviral activity against HCV infected in human HuH7 cells by cell based replicon assay; assay type: functional, organism-based, Hepacivirus hominis; details: Huh-7
In short: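 HCV replicon cell assay; EC50 given as the mean of two experiments.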

[2] = Cytotoxicity against human HuH7 cells; assay type: cell-based, Huh-7

Compound `CC(C)(C)NC(=O)Nc1nc(Cl)c(CCc2ccccc2)n(CC(=O)Nc2ccccc2S(=O)(=O)NC(=O)c2ccc(C(F)(F)F)cc2)c1=O` has a Ki [1] of 170 nM.
In the case of `CC(C)(C)NC(=O)Nc1nc(Cl)c(Cc2ccccc2)n(CC(=O)O)c1=O`, the Ki [1] is reported as > 10000 nM.
Compound `CC(C)(C)NC(=O)Nc1ncc(Cc2ccccc2)n(CC(=O)NC2(C(=O)NS(=O)(=O)c3ccc(C(F)(F)F)cc3)CC(O)C2)c1=O` (centres undefined) has a Ki [1] of 450 nM.
`CC(C)(C)NC(=O)Nc1nc(Cl)c(CCC2CCCCC2)n(CC(=O)Nc2cc(-c3cncnc3)ccc2C(=O)NS(=O)(=O)c2ccc(C(F)(F)F)cc2)c1=O` showed a Ki [1] of 120 nM.
Compound `CC(C)(C)NC(=O)Nc1nc(Cl)c(Cc2ccccc2)n(CC(=O)NC2(C(=O)NS(=O)(=O)c3ccc(C(F)(F)F)cc3)CC(OCc3ccccc3)C2)c1=O` (centres undefined) has a Ki [1] of 150 nM.
Compound `CC(C)(C)NC(=O)Nc1nc(Cl)c(Cc2cccc3ccccc23)n(CC(=O)Nc2ccccc2S(=O)(=O)NC(=O)c2ccc(C(F)(F)F)cc2)c1=O` has a Ki [1] of 180 nM.
With `CN(C(=O)c1ccccc1NC(=O)Cn1c(CCC2CCCCC2)c(Cl)nc(NC(=O)NC(C)(C)C)c1=O)S(=O)(=O)c1ccc(C(F)(F)F)cc1` the Ki [1] was 260 nM.
Compound `CC(C)(C)NC(=O)Nc1nc(Cl)c(CCC2CCCCC2)n(CC(=O)Nc2ccc(C(=O)NS(=O)(=O)c3ccc(C(F)(F)F)cc3)cc2)c1=O` has a Ki [1] of 260 nM.
Work on `CC[C@H](C)[C@H](NC(=O)[C@H](CC(C)C)NC(=O)C(CC(C(=O)O)C(=O)O)NC(=O)[C@H](CC(=O)O)NC(C)=O)C(=O)N[C@@H](CC1CCCCC1)C(=O)N[C@@H](CS)C(=O)O` (single isomer, unassigned) yielded a Ki [1] of 91 nM.
`CC(C)(C)NC(=O)Nc1nc(Cl)c(CCC2CCCCC2)n(CC(=O)Nc2ccccc2C(=O)NS(=O)(=O)c2ccccc2C(F)(F)F)c1=O` gave a Ki [1] of 130 nM.
For `CC(C)(C)OC(=O)N[C@H]1CCCCC/C=C\[C@@H]2C[C@@]2(C(=O)NS(=O)(=O)C2CC2)NC(=O)[C@@H]2C[C@@H](OC(=O)N3Cc4cccc(F)c4C3)CN2C1=O` [DANOPREVIR], the EC50 (Hepatitis C virus) was 11 nM and the CC50 [2] was > 1000 nM.
Work on `CC(C)(C)NC(=O)Nc1nc(Cl)c(CCC2CCCCC2)n(CC(=O)Nc2cc(F)ccc2C(=O)NS(=O)(=O)c2ccc(C(F)(F)F)cc2)c1=O` yielded a Ki [1] of 110 nM, an EC50 (Hepatitis C virus) of 7300 nM and a CC50 [2] of 38000 nM.
Work on `CC(C)(C)NC(=O)Nc1nc(Cl)c(CCC2CCCCC2)n(CC(=O)Nc2ccc(CC(=O)NS(=O)(=O)c3ccc(C(F)(F)F)cc3)cc2)c1=O` yielded a Ki [1] of 140 nM.
For `CC(C)(C)NC(=O)Nc1nc(Cl)c(CCC2CCCCC2)n(CC(=O)Nc2ccccc2C(=O)NS(=O)(=O)c2cccc(C(F)(F)F)c2)c1=O`, the Ki [1] was 230 nM.
`CC(C)(C)NC(=O)Nc1nc(Cl)c(CCC2CCCCC2)n(CC(=O)Nc2cc(C(=O)NS(=O)(=O)c3ccc(C(F)(F)F)cc3)cc(C(F)(F)F)c2)c1=O` showed a Ki [1] of 100 nM.
`CC(C)(C)NC(=O)Nc1nc(Cl)c(CCC2CCCCC2)n(CC(=O)Nc2cccc(C(=O)NS(=O)(=O)c3ccc(C(F)(F)F)cc3)c2)c1=O` gave a Ki [1] of 170 nM.
Work on `CC(C)(C)NC(=O)Nc1nc(Cl)c(CCC2CCCCC2)n(CC(=O)Nc2cc(Br)ccc2C(=O)NS(=O)(=O)c2ccc(C(F)(F)F)cc2)c1=O` yielded a Ki [1] of 150 nM.
For `CC(C)(C)NC(=O)Nc1nc(Cl)c(CCC2CCCCC2)n(CC(=O)Nc2ccccc2C(=O)O)c1=O`, the Ki [1] was 120 nM, the EC50 (Hepatitis C virus) was 49000 nM and the CC50 [2] was > 100000 nM.
For `CCCC(NC(=O)[C@@H]1[C@H]2CCC[C@H]2CN1C(=O)[C@@H](NC(=O)[C@@H](NC(=O)c1cnccn1)C1CCCCC1)C(C)(C)C)C(=O)C(=O)NC1CC1` (some centres undefined), the Ki [1] was 15 nM, the EC50 (Hepatitis C virus) was 650 nM and the CC50 [2] was > 1000 nM.
For `CC(C)(C)NC(=O)Nc1nc(Cl)c(CCC2CCCCC2)n(CC(=O)NC2(C(=O)NS(=O)(=O)c3ccc(C(F)(F)F)cc3)CC(OCc3ccccc3)C2)c1=O` (centres undefined), the Ki [1] was 70 nM.
For `Cc1ccc(S(=O)(=O)NC(=O)c2ccccc2NC(=O)Cn2c(CCC3CCCCC3)c(Cl)nc(NC(=O)NC(C)(C)C)c2=O)cc1`, the Ki [1] was 120 nM.
`C=Cc1ccc(C(=O)NS(=O)(=O)c2ccc(C(F)(F)F)cc2)c(NC(=O)Cn2c(CCC3CCCCC3)c(Cl)nc(NC(=O)NC(C)(C)C)c2=O)c1` gave a Ki [1] of 120 nM.
In the case of `CC(C)(C)NC(=O)Nc1nc(Cl)c(Cc2cccc3ccccc23)n(CC(=O)Nc2cccc(S(=O)(=O)NC(=O)c3ccc(C(F)(F)F)cc3)c2)c1=O`, the Ki [1] is reported as 190 nM.
For `COC(=O)c1ccccc1NC(=O)Cn1c(CCC2CCCCC2)c(Cl)nc(NC(=O)NC(C)(C)C)c1=O`, the Ki [1] was 120 nM, the EC50 (Hepatitis C virus) was 22000 nM and the CC50 [2] was > 100000 nM.
Work on `CC(C)(C)NC(=O)Nc1nc(Cl)c(Cc2cccc3ccccc23)n(CC(=O)Nc2ccc(S(=O)(=O)NC(=O)c3ccc(C(F)(F)F)cc3)cc2)c1=O` yielded a Ki [1] of 170 nM.
